The text below walks through data of ChEMBL document CHEMBL1125823, “2-Phenylindole-linked [2-(aminoalkyl)pyridine]dichloroplatinum(II): complexes with a selective action on estrogen receptor positive mammary tumors” (1991).

In general, T/C refers to the ratio of treated to control. The inhibition is the drop in the measured response relative to a control, in per cent. A lower inhibition goes with a weak effect.

Assay [1] concerns MCF7. The assay is described as follows: Effect on Estrogen receptor positive MCF-7 human breast cancer cell proliferation at 5x10E-6M (control = 25.4+/-3.1). The assay is classed as functional. The procedure, abridged:
(§1)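 MCF-7 cells were kept in MEM with 5% charcoal-treated newborn calf serum and phenol red for 2 weeks, then about 2×10^4 cells were plated per well. Compounds in 0.1% DMF were added 2 days later and renewed on day 4; DMF alone served as control. Coulter cell counts were taken on day 5; mean of six dishes ± SD; % T/C.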

Assay [2] concerns MCF7. The assay is described as follows: Effect on Estrogen receptor positive MCF-7 human breast cancer cell proliferation at 5x10E-6M. Type of assay: functional. An outline of the steps: as §1
In assay [3] the test system is MCF7. The assay is described as follows: Effect on [3H]thymidine incorporation into estrogen receptor positive MCF-7 human breast cancer cells at 5*10e-6 M (control = 10.6+/-1.9). Type of assay: functional. An outline of the steps:
(§2)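 MCF-7 cells in improved MEM with glutamine, gentamycin and 5% newborn calf serum, switched to charcoal-treated serum two weeks ahead; phenol red present; 37 °C, 5% CO2. About 2×10^4 cells plated per well; compound in 0.1% DMF added 2 days later, renewed on day 4; labelled 3 days later with 1 μCi [3H]thymidine per well for 2 h; cpm/dish, mean of six dishes ± SD.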

Assay [4] concerns the target T1, Estrogen receptor (Mus musculus) (UniProt O08537+P19785). The assay is described as follows: Percent inhibition of estrone stimulated uterotrophic effect in mice at 150 ug. Type of assay: functional. An outline of the steps: (§3)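 Immature mice given test compound per animal sc on three consecutive days together with 0.4 μg estrone/animal/day. Killed 24 h after last injection; uteri fixed in Bouin, dried 100 °C 24 h and weighed. Inhibition = 100 − [(W_S,T − W_V)/(W_S − W_V) × 100] using relative uterus weights; 6-10 animals; Wilcoxon-Mann-Whitney U test.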

Assay [5] addresses T1, Estrogen receptor (Mus musculus). The assay is described as follows: Uterotrophic effect in mice as relative uterine weight(mg) at 15 ug (control = […]+/-1.7). Type of assay: functional, tissue-based.
Assay [6] has the same target. The assay is described as follows: Anti-uterotrophic effect in mice as relative uterine weight(mg) at 15 ug. The assay is classed as functional. The procedure, abridged: (§4)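 Immature mice received the compound sc per animal on three consecutive days, alone or with 0.4 µg estrone per animal per day. Uteri were taken 24 h after the last injection, Bouin-fixed, dried at 100 °C for 24 h and weighed. Relative uterus weight = dry weight (mg)/body weight (g) × 100; mean of 6-10 animals ± SD; Mann-Whitney U test.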

Assay [7] shares this target. The assay is described as follows: Percent inhibition of estrone stimulated uterotrophic effect in mice at 15 ug. Type of assay: functional. The procedure, abridged:
as §3

Assay [8] concerns MCF7. The assay is described as follows: Effect on [3H]thymidine incorporation into estrogen receptor positive MCF-7 human breast cancer cells at 1x10E-6M. Type of assay: functional. The procedure, abridged: (§5)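 MCF-7 cells were grown in MEM with charcoal-treated 5% newborn calf serum and phenol red, then treated with compounds in 0.1% DMF (renewed on day 4) alongside DMF controls. They were labeled 3 days later with 1 µCi [³H]thymidine per well for 2 h, and incorporated radioactivity per dish was measured; mean of six dishes ± SD; % T/C.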
(Dividing cells build labelled thymidine or BrdU into new DNA.)

Assay [9] deals with T1, Estrogen receptor (Mus musculus). The assay is described as follows: Anti-uterotrophic effect in mice as relative uterine weight(mg) at 150 ug. The assay is classed as functional. The procedure, abridged: as §4
The target is the same in assay [10]. The assay is described as follows: Uterotrophic effect in mice as relative uterine weight(mg) at 150 ug (control = […]+/-1.7). Type of assay: functional, tissue-based.
Assay [11] deals with MCF7. The assay is described as follows: Effect on [3H]thymidine incorporation into estrogen receptor positive MCF-7 human breast cancer cells at 1*10^-6 M (control = 10.6+/-1.9). The assay is classed as functional. An outline of the steps: as §5
Assay [12] has as its system MCF7. The assay is described as follows: Effect on [3H]thymidine incorporation into estrogen receptor positive MCF-7 human breast cancer cells at 5x10E-6M. Type of assay: functional. An outline of the steps: as §2
For assay [13], the system named is MCF7. The assay is described as follows: Effect on Estrogen receptor positive MCF-7 human breast cancer cell proliferation at 1x10E-6M. The assay is classed as functional. The procedure, abridged:
as §1

Assay [14] relates to MCF7. The assay is described as follows: Effect on Estrogen receptor positive MCF-7 human breast cancer cell proliferation at 1x10E-6M (control = 25.4+/-3.1). The assay is classed as functional. The procedure, abridged: as §1
For assay [15], the system named is MCF7. The assay is described as follows: Effect on Estrogen receptor positive MCF-7 human breast cancer cell proliferation at 5x10E-7M. The assay is classed as functional. The procedure, abridged: as §1
Assay [16] concerns the target T1, Estrogen receptor (Mus musculus). The assay is described as follows: Uterotrophic effect in mice as relative uterine weight(mg) at 150 ug (control = 12.3+/-3.7). The assay is classed as functional, tissue-based. An outline of the steps:
(§6)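 Immature mice dosed sc per animal on three consecutive days; vehicle controls. Killed and weighed 24 h after last injection; uteri fixed in Bouin solution 2 h, washed with alcoholic LiCl, dried at 100 °C for 24 h. Relative uterus weight = uterine dry weight (mg)/body weight (g) × 100; mean of 6-10 animals ± SD.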

For assay [17], the system named is MCF7. The assay is described as follows: Effect on [3H]thymidine incorporation into estrogen receptor positive MCF-7 human breast cancer cells at 5x10E-7M.
For assay [18], the system named is MCF7. The assay is described as follows: Effect on Estrogen receptor positive MCF-7 human breast cancer cell proliferation at 5x10E-7M (control = 63.8+/-9.0). Type of assay: functional. An outline of the steps:
as §1

Assay [19] concerns the target T1, Estrogen receptor (Mus musculus). The assay is described as follows: Uterotrophic effect in mice as relative uterine weight(mg) at 15 ug (control = 12.3+/-3.7). The assay is classed as functional, tissue-based. An outline of the steps:
as §6

The test system of assay [20] is MCF7. The assay is described as follows: Effect on [3H]thymidine incorporation into estrogen receptor positive MCF-7 human breast cancer cells at 1x10E-6M (control = 42.6+/-2.8). The assay is classed as functional. An outline of the steps:
as §5

The test system of assay [21] is MCF7. The assay is described as follows: Effect on Estrogen receptor positive MCF-7 human breast cancer cell proliferation at 5x10E-6M (control = 63.8+/-9.0). The assay is classed as functional. The procedure, abridged:
as §1

Assay [22] has as its system MCF7. The assay is described as follows: Effect on Estrogen receptor positive MCF-7 human breast cancer cell proliferation at 1x10E-6M (control = 63.8+/-9.0). The assay is classed as functional. An outline of the steps:
as §1

The test system of assay [23] is MCF7. The assay is described as follows: Effect on [3H]-thymidine incorporation into estrogen receptor positive MCF-7 human breast cancer cells at 5x10E-7M (control = 42.6+/-2.8). Type of assay: functional. An outline of the steps:
as §5

The test system of assay [24] is MCF7. The assay is described as follows: Effect on [3H]thymidine incorporation into estrogen receptor positive MCF-7 human breast cancer cells at 5x10E-6M (control = 42.6+/-2.8). Type of assay: functional. An outline of the steps:
as §2

T1 sequence (O08537 whole entry, looked up): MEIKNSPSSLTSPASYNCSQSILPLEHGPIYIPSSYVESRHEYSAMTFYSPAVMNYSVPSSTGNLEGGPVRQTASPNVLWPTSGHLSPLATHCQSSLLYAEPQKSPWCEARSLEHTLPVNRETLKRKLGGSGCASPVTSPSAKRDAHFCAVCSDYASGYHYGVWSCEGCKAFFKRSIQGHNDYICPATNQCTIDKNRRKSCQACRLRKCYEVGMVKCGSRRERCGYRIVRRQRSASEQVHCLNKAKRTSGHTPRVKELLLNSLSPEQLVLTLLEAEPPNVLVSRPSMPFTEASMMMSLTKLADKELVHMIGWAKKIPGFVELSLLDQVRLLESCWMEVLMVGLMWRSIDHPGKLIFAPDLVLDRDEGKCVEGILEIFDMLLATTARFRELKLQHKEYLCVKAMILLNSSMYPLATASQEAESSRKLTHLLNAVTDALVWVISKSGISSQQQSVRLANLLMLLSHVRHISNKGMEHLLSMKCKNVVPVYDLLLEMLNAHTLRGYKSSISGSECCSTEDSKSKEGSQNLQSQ
T1 sequence (P19785 whole entry, looked up): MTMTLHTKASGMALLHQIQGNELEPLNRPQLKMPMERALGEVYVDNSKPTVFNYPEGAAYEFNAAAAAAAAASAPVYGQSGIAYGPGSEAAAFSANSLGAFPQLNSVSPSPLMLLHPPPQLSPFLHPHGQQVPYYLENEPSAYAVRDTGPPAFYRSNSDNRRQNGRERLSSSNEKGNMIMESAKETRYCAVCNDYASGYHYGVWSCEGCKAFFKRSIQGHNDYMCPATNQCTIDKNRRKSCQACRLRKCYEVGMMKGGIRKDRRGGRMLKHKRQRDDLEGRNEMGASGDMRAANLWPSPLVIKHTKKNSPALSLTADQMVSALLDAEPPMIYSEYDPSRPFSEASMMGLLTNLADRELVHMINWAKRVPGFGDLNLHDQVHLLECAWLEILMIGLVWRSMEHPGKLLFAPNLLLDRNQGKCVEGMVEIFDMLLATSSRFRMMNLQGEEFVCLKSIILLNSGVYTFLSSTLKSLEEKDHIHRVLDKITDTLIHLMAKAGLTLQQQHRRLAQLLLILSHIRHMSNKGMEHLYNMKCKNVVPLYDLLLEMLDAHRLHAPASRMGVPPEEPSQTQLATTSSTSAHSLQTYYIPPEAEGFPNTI

Regarding `CCC(NCCCCCCn1c(-c2ccc(O)cc2)c(C)c2cc(O)ccc21)c1ccccn1` (configuration not stated), the Cell no/dish in [1] is recorded as 137000; in [14], 195000. For the same compound, the T/C in [2] worked out at 54%; in assay [8] it was 99%; in assay [12] it was 79%; in assay [13], 77%. Further, the Activity in assay [3] amounted to 8400; in assay [11] it was 10500. The inhibition in assay [4] was 51%; in [7], 42%. For the same compound, the Relative uterus weight in assay [5] amounted to 14.7 mg; in assay [6], 32.8 mg; in assay [9], 30.5 mg; in assay [10], 26 mg.

In the case of `Cc1c(-c2ccc(O)cc2)n(CCCCCCCNCc2ccccn2)c2ccc(O)cc12`, the T/C is given as 58% in assay [15]; 23% in [2]; 34% in assay [17]; 27% in [8]; 5% in assay [12]; 41% in [13]. Further, the Relative uterus weight was 19 mg in [16], 15.2 mg in assay [19], 41.9 mg in [6] and 29.4 mg in assay [9]. Besides, the inhibition in [4] amounted to 48%; in [7], 11%. The Cell no/dish was 369000 in assay [18], 146000 in [21] and 264000 in assay [22]. In addition, the Activity in [20] is on record as 11300; in assay [24], 2200. Moreover, the “[3H] thymidinecpm/dish” value in assay [23] stood at 14500.
